# Source: ChEMBL document CHEMBL3877293, “Synthesis and Antineoplastic Evaluation of Novel Unsymmetrical 1,3,4-Oxadiazoles” (J Med Chem, 2016)
# Calls of active or inactive are those of the source. No cut-off for these calls is given here.
# What was measured:
# [1] = Cell cycle arrest in human NCI-H1299 cells assessed as G1 phase accumulation at 1 uM after 48 hrs by propidium iodide staining based flow cytometry (reference value: 81%); type: functional
# [2] = Cell cycle arrest in human NB-1 cells assessed as S phase accumulation at 1 uM after 48 hrs by propidium iodide staining based flow cytometry (reference value: 1.7%); details: nb1, 48 h
# [3] = Antiproliferative activity against human MCF7 cells at 0.5 uM after 72 hrs in presence of 5 uM BCRP inhibitor harmine by XTT assay relative to control; type: functional
# Summary of the method: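 Mcf7 cells treated after 24 h for 72 h at 37 °C, 5% CO2 with test compound at 0.5 μM alone or combined with harmine (1, 3, 5 μM) or reversan (5, 15, 25 μM). XTT was added for 4 h at 37 °C, absorbance read at 490 nm, and viability compared with control.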
# [4] = Antiproliferative activity against human HeLa cells after 72 hrs by XTT assay; type: functional, cell-based
# Summary of the method: (§1)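 Cells plated at 1500–2000 per well by doubling time, treated after 24 h with a concentration series in six triplicate wells, and incubated 72 h without a medium change. XTT reagent was then added for 4 h at 37 °C and absorbance read at 490 nm. IC50 is the concentration halving absorbance versus untreated cells. Experiments run in triplicate.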
# [5] = Cell cycle arrest in human SK-N-AS cells assessed as G2/M phase accumulation at 1 uM after 24 hrs by propidium iodide staining based flow cytometry (reference value: 25.2 +/- 1.32%); type: functional
# [6] = Cell cycle arrest in human NB-1 cells assessed as G2/M phase accumulation at 1 uM after 72 hrs by propidium iodide staining based flow cytometry (reference value: 15.8%); details: nb1, 72 h
# [7] = Antiproliferative activity against human RD cells after 72 hrs by XTT assay; type: functional, cell-based; summary of the method: as §1
# [8] = Cytotoxicity against human HeLa cells assessed as inhibition of colony formation at 0.03 uM after 2 weeks by crystal violet staining based assay relative to control; type: functional; details: 336 h
# Summary of the method: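 HeLa seeded at 100-200 cells/well in six-well plates and treated with 0.3 or 0.03 μM compound (DMSO control). Medium with compound changed every 3 days for about two weeks, until control colonies were visible. Colonies fixed and stained with 6.0% glutaraldehyde/0.5% crystal violet for 30 min, then counted against control. Done in triplicate.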
# [9] = Antiproliferative activity against human Kelly cells after 72 hrs by XTT assay; type: functional, cell-based; summary of the method: as §1
# [10] = Cell cycle arrest in human NB1 hTERT cells assessed as sub G1 phase accumulation at 1 uM after 72 hrs by propidium iodide staining based flow cytometry relative to control; type: functional
# [11] = Cell cycle arrest in human NCI-H1299 cells assessed as G2/M phase accumulation at 1 uM after 48 hrs by propidium iodide staining based flow cytometry (reference value: 11.8%); type: functional
# [12] = Effect on p53 expression in human NB-1 cells at 1 uM after 24 hrs by immunoblot method; type: cell-based; details: nb1, 24 h
# Summary of the method: (§2)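 After 24 h treatment at 1 μM, cells lysed in Tris pH 8/NaCl/glycerol/NP-40/EDTA buffer with protease inhibitors. Equal lysate amounts run on 10% SDS gels, blotted to nitrocellulose, probed for p53 with GAPDH as loading control, detected by enhanced chemiluminescence. Bands quantified by densitometry against GAPDH and compared with untreated cells; three independent experiments.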
# [13] = Antiproliferative activity against human PC3 cells after 72 hrs by XTT assay; type: functional, cell-based; details: PC-3, 72 h; summary of the method: as §1
# [14] = Induction of apoptosis in human NB-1 cells assessed as live cells at 5 uM after 72 hrs by Annexin-V FITC/propidium iodide staining based flow cytometry (reference value: 93.3%); type: cell-based, NB1; details: read-out: Activity
# HeLa [15] = experiment: Disruption of beta-tubulin network in human HeLa cells assessed as induction of abnormal cell division at 1 uM after 24 hrs by DAPI staining based immunofluorescence microscopic analysis
# [16] = Cell cycle arrest in human NCI-H1299 cells assessed as S phase accumulation at 1 uM after 48 hrs by propidium iodide staining based flow cytometry (reference value: 7.2%); type: functional
# [17] = Cell cycle arrest in human SH-SY5Y cells assessed as subG1 phase accumulation at 1 uM after 24 hrs by propidium iodide staining based flow cytometry relative to DMSO control; type: functional
# [18] = Antiproliferative activity against human T98G cells after 72 hrs by XTT assay; type: functional, cell-based; summary of the method: as §1
# [19] = Cell cycle arrest in human MCF7 cells assessed as G1 phase accumulation at 1 uM treated for 24 hrs followed by compound washout measured after 24 hrs by propidium iodide staining based flow cytometry (reference value: 61.4%); type: functional
# HeLa [20] = experiment: Induction of apoptosis in human HeLa cells assessed as late apoptotic cells at 5 uM after 48 hrs by Annexin-V FITC/propidium iodide staining based flow cytometry (reference value: 4.9%); type: functional
# MCF7 [21] = experiment: Antiproliferative activity against human MCF7 cells at 2 uM after 72 hrs by XTT assay; type: functional, cell-based
# [22] = Cell cycle arrest in human T98G cells assessed as G1 phase accumulation at 1 uM after 24 hrs by propidium iodide staining based flow cytometry (reference value: 86.1 +/- 1.29%); type: functional
# [23] = Cell cycle arrest in human MCF7 cells assessed as G1 phase accumulation at 1 uM after 24 hrs by propidium iodide staining based flow cytometry (reference value: 54.1 +/- 1.52%); type: functional
# [24] = Antiproliferative activity against human MRC5-SV1 S40 cells after 72 hrs by XTT assay; type: functional, cell-based; summary of the method: as §1
# HeLa [25] = experiment: Induction of apoptosis in human HeLa cells assessed as live cells at 5 uM after 48 hrs by Annexin-V FITC/propidium iodide staining based flow cytometry (reference value: 91.1%); type: functional
# [26] = Cell cycle arrest in human NB1 hTERT cells assessed as S phase accumulation at 1 uM after 48 hrs by propidium iodide staining based flow cytometry (reference value: 10.3%); type: functional
# [27] = Cell cycle arrest in human NCI-H1299 cells assessed as G1 phase accumulation at 1 uM after 24 hrs by propidium iodide staining based flow cytometry (reference value: 61.2 +/- 1.69%); type: functional
# MCF7 [28] = experiment: Increase in p53 expression in human MCF7 cells at 1 uM after 24 hrs by immunoblot method relative to control; type: functional; summary of the method: as §2
# [29] = Cell cycle arrest in human SK-N-AS cells assessed as S phase accumulation at 1 uM after 24 hrs by propidium iodide staining based flow cytometry (reference value: 21.3 +/- 1.14%); type: functional
# [30] = Cell cycle arrest in human NB1 hTERT cells assessed as G2/M phase accumulation at 1 uM after 72 hrs by propidium iodide staining based flow cytometry (reference value: 23.9%); type: functional
# A549 = experiment: Induction of apoptosis in human A549 cells assessed as late apoptotic cells at 5 uM after 72 hrs by Annexin-V FITC/propidium iodide staining based flow cytometry (reference value: 5.2%); type: functional
# [31] = Cell cycle arrest in human MCF7 cells assessed as S phase accumulation at 1 uM treated for 24 hrs followed by compound washout measured after 24 hrs by propidium iodide staining based flow cytometry (reference value: 12.2%); type: functional
smiles,measurement,setting,value
Cc1[nH]c2c(c1-c1nnc(-c3ccccc3)o1)Cc1ccccc1-2,Activity,[1],34.3%
same,Activity,[2],2.4%
same,Activity,[3],40%
same,IC50,[4],50 nM
same,Activity,[5],73%
same,Activity,[6],18.1%
same,IC50,[7],60 nM
same,inhibition at 0.03 µM,[8],≤ 50%
same,IC50,[9],250 nM
same,Activity,[10],25.3%
same,Activity,[11],42.9%
same,Activity,[12],Non-Toxic
same,IC50,[13],670 nM
same,"viability at 72 h, 5 µM",[14],86.6%
same,Activity,HeLa [15],Active
same,Activity,[16],9.7%
same,Activity,[17],15.7%
same,IC50,[18],60 nM
same,Activity,[19],56.8%
same,Activity,HeLa [20],85.1%
same,Activity,MCF7 [21],Active
same,Activity,[22],11.1%
same,Activity,[23],15.7 to 30.1%
same,IC50,[24],130 nM
same,Activity,HeLa [25],6%
same,Activity,[26],10.9%
same,Activity,[27],17.8%
same,fold change (FC),MCF7 [28],2 - 3
same,Activity,[29],9.9%
same,Activity,[30],20.8%
same,Activity,A549,41.7%
same,Activity,[31],11.6%
